From PubChem
This excerpt belongs to a sample that is enriched for hits.
CHOP inhibitor: blocks CHOP induction under ER stress. CHO-K1 CHOP-promoter luciferase, tunicamycin-induced, 15-18 h. inhibition, % at 10 µM. 220,000 compounds, 3.8% hits;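 active means compounds that reduced the stress-induced luciferase reporter signal by more than about 70% of percent inhibition, limit read from the data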;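 further: 0% = tunicamycin plus vehicle and 100% = wells without tunicamycin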
CHOP UPR activ: activators of apoptotic arm of unfolded protein response (CHOP); CHO-CHOP luciferase reporter, UPR activation, luminescence; percent of tunicamycin response over DMSO baseline; activation, % at 10 µM; 330,000 compounds, 0.34% hits; AID 449763;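 active means at 10 µM dose, activation of 40% or more, normalized to positive control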;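 further: 100% = tunicamycin at 10 µg/mL and 0% = DMSO alone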
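Test system: CHO-CHOP cells, stable luciferase reporter of PERK-eIF2a-CHOP signalling | Quantity: 500 CHO-CHOP cells per well | Buffer or medium: F12 plus 10% serum | Compound dosing: 10 µM single point, 0.5% DMSO | Schedule: 6 h compound treatment, 37 °C | Signal: Luciferase luminescence | Control set: Tunicamycin high control, DMSO low control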
XBP1 UPR activ: adaptive UPR (XBP1) activation | CHO-XBP1 luciferase reporter, IRE1-XBP1 UPR activation, luminescence; percent of tunicamycin response, DMSO as zero | activation, % at 20 µM | 330,000 compounds, 0.33% hits | AID 463104;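 active means versus positive control, 20 µM dose yields 30% or more activation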;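 further: 100% = tunicamycin at 10 µg/mL and 0% = DMSO only wells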
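Assay system: IRE1-XBP1 luciferase reporter CHO line. Input: 1000 cells/well. Buffer or medium: F12 with 10% serum. Doses: 20 µM, 1% DMSO. Times: overnight seeding at 37 °C, 6 h compound treatment at 37 °C. Technique: Steady-Glo luciferase glow luminescence, 10 min after reagent addition.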
B2AR ag: agonists of human beta-2 adrenergic receptor inducing internalization; P07550; Am2.2-beta2AR cells, FAP receptor internalization, flow cytometry; response, % (test concentration not listed); 340,000 compounds, 0.43% hits;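 active means response above a set limit, near 3 SD of response in nonfluorescent compounds, cut at about 42% in these data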
Dynein transport: blocks dynein driven cargo transport along microtubules; z-score, hits read low; 220,000 compounds, 0.47% hits; 3617.4 mouse cells, GR-EGFP nuclear translocation imaging; test concentration mostly 20 µM; stimulated with dexamethasone, 1 µM; active compounds read low;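 active means plate z-score of nuclear minus cytoplasmic receptor signal below a set negative limit, without overly bright fluorescence or cell loss, cut at about -3.5 in these data, passing the limit was not always enough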;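 further: z-score of nuclear minus cytoplasmic ring GR-EGFP intensity difference per well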
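Buffer or medium: Induction medium lacking tetracycline, stripped serum | Also added: Dexamethasone agonist, 1.0 µM final, for 30 min | Timing: 48 h induction, 1 h compound, 30 min dex at 37 °C | Detection: Formaldehyde fixation, Hoechst nuclear stain, 10x automated fluorescence imaging | Measure: Nuclear versus cytoplasmic GR-EGFP signal, averaged per well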
pCIP destab: lowers stability of the mouse p/CIP coactivator protein. Q05BA5. F442A p/CIP-EGFP cells, EGFP fluorescence, 16 h. decrease of EGFP signal, % at 10 µM. 290,000 compounds, 0.01% hits;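 active means EGFP signal decrease of at least 30% at 10 µM or well 3 SD below plate mean, unless failing retest; inactive means the rest, including hits failing retest or dose response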
Target sequence (Q05BA5 1-1403): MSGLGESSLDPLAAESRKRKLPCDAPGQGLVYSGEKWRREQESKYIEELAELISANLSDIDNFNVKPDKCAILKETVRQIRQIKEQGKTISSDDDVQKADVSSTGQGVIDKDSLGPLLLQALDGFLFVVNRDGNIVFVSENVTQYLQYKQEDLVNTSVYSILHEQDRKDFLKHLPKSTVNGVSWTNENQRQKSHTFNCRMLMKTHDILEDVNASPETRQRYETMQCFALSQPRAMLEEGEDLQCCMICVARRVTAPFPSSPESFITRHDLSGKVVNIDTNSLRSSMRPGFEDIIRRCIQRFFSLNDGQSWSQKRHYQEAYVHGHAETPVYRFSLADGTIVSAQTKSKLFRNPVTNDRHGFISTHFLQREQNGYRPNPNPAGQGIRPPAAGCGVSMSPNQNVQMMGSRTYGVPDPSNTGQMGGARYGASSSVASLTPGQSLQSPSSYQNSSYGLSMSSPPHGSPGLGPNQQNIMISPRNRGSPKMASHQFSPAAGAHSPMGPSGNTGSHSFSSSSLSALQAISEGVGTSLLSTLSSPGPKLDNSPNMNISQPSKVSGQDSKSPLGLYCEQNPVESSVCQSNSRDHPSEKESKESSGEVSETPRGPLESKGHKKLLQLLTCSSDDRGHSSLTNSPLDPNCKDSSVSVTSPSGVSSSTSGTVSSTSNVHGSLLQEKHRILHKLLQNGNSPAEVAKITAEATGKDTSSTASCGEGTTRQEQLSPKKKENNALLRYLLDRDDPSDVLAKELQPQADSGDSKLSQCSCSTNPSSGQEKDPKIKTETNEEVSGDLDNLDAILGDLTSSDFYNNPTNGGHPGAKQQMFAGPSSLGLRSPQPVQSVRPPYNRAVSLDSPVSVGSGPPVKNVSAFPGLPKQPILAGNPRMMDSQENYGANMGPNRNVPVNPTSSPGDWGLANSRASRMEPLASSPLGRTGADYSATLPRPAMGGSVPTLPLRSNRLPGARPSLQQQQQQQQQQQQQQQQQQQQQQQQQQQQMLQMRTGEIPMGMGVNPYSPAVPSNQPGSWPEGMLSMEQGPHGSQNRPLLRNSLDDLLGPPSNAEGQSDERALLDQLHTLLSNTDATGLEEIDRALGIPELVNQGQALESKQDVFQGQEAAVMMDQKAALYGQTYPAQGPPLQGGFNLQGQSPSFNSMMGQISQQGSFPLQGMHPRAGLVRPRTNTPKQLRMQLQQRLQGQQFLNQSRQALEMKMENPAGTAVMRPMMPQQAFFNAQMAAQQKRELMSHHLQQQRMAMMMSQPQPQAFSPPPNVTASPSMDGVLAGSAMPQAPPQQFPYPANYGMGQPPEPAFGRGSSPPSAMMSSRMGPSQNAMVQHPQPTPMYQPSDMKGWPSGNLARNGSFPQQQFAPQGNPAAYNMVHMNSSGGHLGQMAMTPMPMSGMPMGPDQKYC
Numbers without * were called inactive; nt = not tested or not shown.

SMILES | CHOP inhibitor | CHOP UPR activ | XBP1 UPR activ | B2AR ag | Dynein transport | pCIP destab
Cc1cc2[nH]c3c(c[n+](C)c4ccccc34)c2cc1C | -171 | 6 | -1 | 19 | -4.4* | -6
CCOc1cc(/C=N/NC(=O)c2ccncc2)ccc1OC(=O)c1ccc([N+](=O)[O-])cc1 | 81* | 0 | -1 | -1 | 1.7 | 1
O=S(=O)(/C(=C\c1ccc(C(F)(F)F)cc1)c1nc2ccccc2[nH]1)c1ccccc1 | nt | nt | nt | 22 | nt | nt
CC(C)(C)c1nc2ccccc2c2nnc(SCC(=O)Nc3nccs3)n12 | 78* | 6 | 17 | -17 | 0.83 | -12
O=C(Nc1nc2ccc(Cl)cc2s1)c1ccc(Br)o1 | 74* | 5 | 2 | -7 | -1 | -10
CCNC(=S)N(Cc1ccc(OC)cc1)C1CC(=O)N(c2ccc(OCC)cc2)C1=O (stereo unspecified) | 73* | -2 | -3 | 1 | 0.71 | -5
Brc1ccc(N/N=C(/N=Nc2nn[nH]n2)c2ccccc2)cc1 | 71* | -3 | -2 | 5 | -1.5 | 5
Cc1ccc(N=C2NC(=O)/C(=C\c3ccsc3)S2)c(C)c1 | 72* | 4 | 1 | 6 | -0.69 | -29
O=S(=O)(NCCSc1ccccc1)c1cccs1 | 34 | 0 | 0 | -2 | 0.28 | 8
C=CCOC(=O)c1cn(CC)c2nc(C)ccc2c1=O | 36 | 1 | 5 | 12 | 0.39 | -4
O=CN(c1ccccc1)c1ccc2ccccc2c1 | -3 | -2 | 1 | -3 | -1.2 | -2
COc1ccc(NC(=O)Cn2nnc(-c3ccccc3NC(=O)c3cccs3)n2)cc1 | 73* | -1 | 5 | -5 | 1 | 1
Cc1ccc(SCCNC(=S)Nc2ccc(C)c(C)c2)cc1 | 75* | -2 | -3 | 3 | -0.58 | -2
CCOc1ccc(NC(=O)N2CCC(NC(=O)C(Cc3ccccc3OC)NC(C)=O)CC2)cc1 (stereo unspecified) | nt | -1 | 7 | 8 | nt | -2
CCC(=O)OCCn1c(=O)c2ccccc2c2ccccc2c1=O | 19 | 0 | 1 | -6 | 0.072 | -1
O=S(=O)(c1cccc(NC(=S)N2CCN(c3ccc(F)cc3)CC2)c1)C(F)F | 36 | -1 | 2 | 0 | 0.042 | 5
CCOc1cc(/C=N/NC(=O)COc2ccccc2C)ccc1OC(=O)c1cccs1 | 76* | 0 | -1 | 11 | 0.75 | -8
CCC(C)c1ccccc1NC(=O)C(C)NCCN(C)C (stereo unspecified) | 7 | 3 | -3 | 10 | 0.51 | -3
O=C(NCCCl)NNc1c(Cl)cc(Cl)cc1Cl | 4 | 0 | 0 | -11 | -0.92 | -1
Cc1ccc(N=Nc2ccc(O)c3ncccc23)cc1C | 92* | 37 | 3 | 2 | -0.78 | -1
CCCCN(CCCC)c1ncnc2nc[nH]c12 | 54 | -1 | -1 | -1 | 2.5 | 20
CCCCN(C)CCCNC(=O)c1cc(=O)[nH]c2ccc(S(=O)(=O)N3CCCCC3C)cc12 (stereo unspecified) | 18 | -2 | -3 | 2 | -0.41 | 4
CCC(=O)c1c(OCc2ccccc2)ccc2c(C)cc(=O)oc12 | 2 | 0 | 1 | nt | 1.9 | -5
O=C1CCc2ccccc2N1 | 20 | 1 | -1 | -5 | -0.036 | -10
Cc1cc(=O)[nH]c(SCC(=O)Nc2cccc(S(=O)(=O)N3CCOCC3)c2)n1 | nt | -3 | -2 | 7 | nt | nt
SMILES | CHOP inhibitor | CHOP UPR activ | XBP1 UPR activ | B2AR ag | Dynein transport | pCIP destab
Cc1ccc(OCCC(=O)OCC(=O)Nc2ccc(Cl)cn2)cc1 | 74* | 1 | -2 | -1 | -0.49 | -10
Cc1ccc(NC(=O)CCC(=O)OCC(=O)c2ccc(Oc3ccc([N+](=O)[O-])cc3)cc2)cc1C | -10 | -1 | -1 | 3 | -0.69 | 12
Cc1ccc(CNC(=O)C(N=C2NS(=O)(=O)c3ccccc32)C(C)C)cc1 (stereo unspecified) | nt | -2 | 0 | -6 | nt | nt
COc1ccc(-n2c(=O)c(CCC(=O)N3CCC(C)CC3)nc3ccccc32)cc1 | nt | -1 | -3 | 2 | nt | nt
Cc1ccccc1Oc1cc(NC(=O)CCCn2nc(C)c([N+](=O)[O-])c2C)cc([N+](=O)[O-])c1 | 91* | 2 | 5 | 8 | -0.13 | 6
Cn1c(SCC(=O)c2ccc(O)c(O)c2)nnc1-c1ccccc1 | nt | 1 | 0 | -1 | nt | -13
O=C(CSc1nc2ccccc2c(=O)n1-c1ccccc1)c1c[nH]c2ccccc12 | 76* | -3 | 0 | 5 | -0.5 | -14
CC(C)C1OC(c2cccc(NC(=O)c3cccs3)c2)OCC1(C)C (stereo unspecified) | 79* | 0 | -2 | -5 | 1 | 0
CC1=C(CC(=O)c2ccc(Cl)cc2)C(=O)c2ccccc2C1=O | 72* | 3 | 2 | -3 | -0.11 | -33
Cc1noc(C)c1CSc1nnc2cc(C)c3ccccc3n12 | nt | 1 | -1 | nt | nt | 8
O=C(Oc1c(CN2CCOCC2)cc(Cl)c2cccnc12)c1cccs1 | -60 | -1 | 14 | -3 | -1.2 | 9
O=C(COc1ccc2ccc(=O)oc2c1)Nc1cc([N+](=O)[O-])ccc1F | nt | 2 | 0 | 60* | nt | nt
COc1ccc(/C=C/C(=O)NC(=S)Nc2ccccc2C(=O)NC2CCCCC2)cc1 | 90* | 0 | 2 | -3 | -1 | 1
CCn1cc(-c2cc(C(=O)O)c3ccccc3n2)cn1 | 11 | -2 | -1 | 2 | -0.74 | 6
Cn1c(CCC(N)=O)nnc1SCC(=O)Nc1cc(S(=O)(=O)N2CCCC2)ccc1Cl | nt | 0 | -2 | -4 | nt | nt
CCCOc1ccc(/C=N/Nc2ccccc2[N+](=O)[O-])c(O)c1 | 41 | -7 | -6 | -1 | 0.19 | -11
O=C1NN(c2ccccc2)C(=O)/C1=C/c1ccc(-c2ccc(C(=O)O)cc2)o1 | nt | 2 | -3 | 2 | nt | 4
O=C1CC(c2ccco2)CC(O)=C1C=Nc1cc(Cl)cc(Cl)c1 (stereo unspecified) | 84* | 29 | 3 | -6 | -0.62 | 9
Cc1cn(CC(=O)NCC(c2ccccc2)c2ccccc2)c(=O)[nH]c1=O | nt | nt | nt | 10 | nt | nt
COC(=O)c1ccc(CNC(=O)COC(=O)Cc2ccsc2)cc1 | 19 | 2 | 5 | 2 | 0.61 | 6
